Data from ChEMBL document CHEMBL1153784, “Synthesis, characterization, antiamoebic activity and toxicity of novel bisdioxazole derivatives” (Eur J Med Chem, 2009).

Columns and labels:
[1] = test system: Entamoeba histolytica; experiment: Antiamoebic activity against Entamoeba histolytica HM1:IMSS trophozoites after 72 hrs by microdilution method; type: functional, organism-based
Summary of the method: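 Trophozoites grown in Diamond TYIS-33 medium in 96-well plates; amoebae detached by chilling on ice. Compounds from freshly prepared 1 mg/ml DMSO stocks, twofold serial dilutions, DMSO at most 0.016%. Plates gassed with nitrogen 10 min, incubated 37 °C 72 h, washed with 0.9% NaCl, stained, dye released with 0.1 N NaOH, OD 490 nm. IC50 by linear regression of % inhibition vs log dose. Triplicate wells, repeated thrice.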

[2] = Toxicity in rat H9c2 cells after 48 hrs by MTT assay; type: cell-based
Summary of the method: (§1)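 Subconfluent H9c2 cardiac myoblasts exposed to increasing compound concentrations for 48 h at 37 °C in 5% CO2, with an untreated control. Cells washed in PBS, given 5 mg/ml MTT for 45 min at 37 °C. Crystals dissolved in acid isopropanol, absorbance read at 570 nm. Viability = absorbance of treated relative to untreated cells. Run in triplicate.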

[3] = Safety index, ratio of IC50 for rat H9c2 cells to IC50 for Entamoeba histolytica HM1:IMSS trophozoites; type: toxicity, cell-based; settings: read-out: Ratio IC50
[4] = Toxicity in rat H9c2 cells assessed as cell viability at 12.5 ug/ml after 48 hrs by MTT assay; type: cell-based; settings: read-out: Activity; summary of the method: as §1

| IC50 [1] | Compound | IC50 at 48 h [2] | selectivity ratio [3] | viability at 48 h, 12.5 ug/ml [4] |
| --- | --- | --- | --- | --- |
| 6.1 µM | Clc1ccc(C2ON=C(c3ccc(C4=NOC(c5ccc(Cl)c(Cl)c5)O4)cc3)O2)cc1Cl (stereo not given) |  |  |  |
| 1.41 µM | Clc1cccc(C2ON=C(c3ccc(C4=NOC(c5cccc(Cl)c5)O4)cc3)O2)c1 (stereo not given) | 8 µM | 5.67 | 83.5% |
| 1.01 µM | COc1ccc(C2ON=C(c3ccc(C4=NOC(c5ccc(OC)cc5)O4)cc3)O2)cc1 (stereo not given) | > 17 µM | > 16.8 | 89% |
| 4.65 µM | CC(C)c1ccc(C2ON=C(c3ccc(C4=NOC(c5ccc(C(C)C)cc5)O4)cc3)O2)cc1 (stereo not given) |  |  |  |
| 4.38 µM | COc1ccc(C2ON=C(c3ccc(C4=NOC(c5ccc(OC)c(OC)c5)O4)cc3)O2)cc1OC (stereo not given) |  |  |  |
| 1.22 µM | Clc1ccccc1C1ON=C(c2ccc(C3=NOC(c4ccccc4Cl)O3)cc2)O1 (stereo not given) | 34 µM | 27.9 | 96.2% |
| 5.73 µM | O/N=C/c1ccc(/C=N/O)cc1 |  |  |  |
| 3.96 µM | c1ccc(C2ON=C(c3ccc(C4=NOC(c5ccccc5)O4)cc3)O2)cc1 (stereo not given) |  |  |  |
| 2.78 µM | CCc1ccc(C2ON=C(c3ccc(C4=NOC(c5ccc(CC)cc5)O4)cc3)O2)cc1 (stereo not given) |  |  |  |
| 4.21 µM | Clc1ccc(C2ON=C(c3ccc(C4=NOC(c5ccc(Cl)cc5)O4)cc3)O2)cc1 (stereo not given) |  |  |  |
| 1.05 µM | Cc1ccc(C2ON=C(c3ccc(C4=NOC(c5ccc(C)cc5)O4)cc3)O2)cc1 (stereo not given) | 49 µM | 46.7 | 82% |
|  | Cc1ncc([N+](=O)[O-])n1CCO [METRONIDAZOLE] | > 116 µM | > 64.4 |  |
